From publication PMC4353699 (Journal of medicinal chemistry, 2014)

What was measured:
[1] = test system: 18 different strains of MRSA and VRSA; test: MIC, summary over the strain panel; type: cell-based, Staphylococcus aureus
Summary of the method: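 Panel of 18 clinical isolates of MRSA and VRSA, with MRSA strains supplied by the NARSA repository. It includes linezolid-resistant MRSA NRS119 and multidrug-resistant VRSA, USA100, USA200 and USA500. MIC is the minimum concentration of test compound that inhibits bacterial growth.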

[2] = test system: MRSA (USA300); test: Time-kill assay; type: cell-based, Staphylococcus aureus; conditions: for bactericidal effect in time-kill assay / time to eliminate MRSA (CFU to zero): 3.0 × MIC
[3] = Metabolic stability in human liver microsomes; type: in vitro ADME; conditions: without NADPH
[4] = test system: Caco-2 cells; test: Caco-2 permeability assay; conditions: Caco-2, apical to basolateral, 10 μM
[5] = in vitro; conditions: human, Caco-2

Row | Structure (SMILES) | bactericidal effect in time-kill assay [2] | time to eliminate MRSA (CFU to zero) [2] | further results
1 | CCCCc1ccc(-c2nc(C)c(/C(C)=N/NC(=N)N)s2)cc1 [1a] | bactericidal | within two hours | concentration inhibiting growth (MIC), range over MRSA strains [1]: 1.4 to 5.5 µg/mL; metabolism on removing the cofactor NADPH [3]: significantly reduced; Papp, A to B direction [4]: very limited permeability
2 | CCCCCc1ccc(-c2nc(C)c(/C(C)=N/NC(=N)N)s2)cc1 [1d] | bactericidal | within two hours | 
3 | CN[C@H](CC(C)C)C(=O)N[C@H]1C(=O)N[C@@H](CC(N)=O)C(=O)N[C@H]2C(=O)N[C@H]3C(=O)N[C@H](C(=O)N[C@H](C(=O)O)c4cc(O)cc(O)c4-c4cc3ccc4O)[C@H](O)c3ccc(c(Cl)c3)Oc3cc2cc(c3O[C@@H]2O[C@H](CO)[C@@H](O)[C@H](O)[C@H]2O[C@H]2C[C@](C)(N)[C@H](O)[C@H](C)O2)Oc2ccc(cc2Cl)[C@H]1O [VAN, vancomycin, reference compound] |  |  | reduction of CFU by 3-log10 ([2]; within a 12-hour window): not able to reduce the number of CFU by 3-log10
4 | C/C(=N\NC(=N)N)c1sc(-c2ccc(C3CCCCC3)cc2)nc1C [compound 8, 2-{1-[2-(4-Cyclohexylphenyl)-4-methylthiazol-5-yl]ethylidene}hydrazinecarboximidamide] | bactericidal | six hours | 
5 | CNC(=C[N+](=O)[O-])NCCSCc1ccc(CN(C)C)o1 [ranitidine] |  |  | Papp A→B at 2 h, 10 µM [5]: 0.2 ×10⁻⁶ cm/s
